Compounds with a hit are over-represented: about 2.6% of the library has one in this group of screens.
GSIS activator = primary screen for activators of insulin secretion dependent on glucose, INS-1E cells, GLuc reporter luminescence; INS-1E GLuc reporter insulin secretion, 2-3 h; activation, % at 16.6 µM; 0.61% of 370,000 active; AID 743287;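 active = lowest replicate activation of at least 40%, so every replicate reaches that level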
E-sel inducer = E-selectin induction on HUVECs | P16581 | HUVEC E-selectin immunofluorescence imaging; normalized: neutral wells 0, TNF-alpha wells 100 | activation, % at 7.58 µM | 0.37% of 260,000 active | AID 686992;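 active = mean E-selectin-positive cell signal at least 10% of the positive control, reached in at least 60% of replicates, without over 20% cell loss; inconclusive = no rule given, readout overlaps actives, possibly toxicity-flagged; inactive = the rest, including those meeting only one limit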
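Assay system: HUVEC primary endothelial cells. Input: 3,000 HUVEC seeded per well. Doses: one compound dose added by pin transfer. Read-out basis: % PE-positive cells. Benchmarks: TNF-alpha high, DMSO low. Detection: immunofluorescence imaging. Buffer or medium: EGM-2, gelatin.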
RAD52 inh = inhibitors of human RAD52 DNA annealing; P43351; recombinant RAD52 DNA annealing, FRET fluorescence; inhibition, % at 18.7 µM; 0.46% of 360,000 active; AID 651710;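 active = every replicate showing at least 50% inhibition; inconclusive = mean inhibition at least 50% but not in every replicate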
MLL AF4-AF9 inh = inhibitors of human MLL-AF4/AF9 interaction. AlphaScreen, biotin-AF4 peptide binding to FLAG-AF9. P42568. 0.47% of 350,000 active. inhibition, % at 10 µM. AID 651704;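 active = every replicate reaching a set inhibition limit, whatever the replicate mean, cut at about 25% in these data; inconclusive = mean inhibition reaches that limit but some replicates miss it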
rRNA inh HTS = selective bacterial rRNA inhibition in E. coli; E. coli WT GFP vs humanized-ribosome RFP mutants, fluorescence, 24 h; active compounds read low; DMSO median 0, no signal -100; GFP signal change (wild-type ribosome), % (concentration not given with the values); 1.6% of 350,000 active; AID 720706;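 active = significant combined selectivity score with lowered wild-type GFP, culture density cut under 30%, mutant RFP and density less affected; inactive = any of these conditions unmet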
RAD54 branch = blocks human RAD54 Holliday junction branch migration | Q92698 | FAM/BHQ fluorescence | inhibition, % at 10.4 µM | 0.14% of 360,000 active | AID 602329;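 active = mean normalized replicate activity at least 40 and at least half of replicates scoring 40 or more; inconclusive = only one of the two criteria met; inactive = mean below 40 and under half of replicates reaching 40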;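 also: inhibitors cause a drop in the FAM fluorescence signal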
Target sequence (Q92698 whole entry, looked up): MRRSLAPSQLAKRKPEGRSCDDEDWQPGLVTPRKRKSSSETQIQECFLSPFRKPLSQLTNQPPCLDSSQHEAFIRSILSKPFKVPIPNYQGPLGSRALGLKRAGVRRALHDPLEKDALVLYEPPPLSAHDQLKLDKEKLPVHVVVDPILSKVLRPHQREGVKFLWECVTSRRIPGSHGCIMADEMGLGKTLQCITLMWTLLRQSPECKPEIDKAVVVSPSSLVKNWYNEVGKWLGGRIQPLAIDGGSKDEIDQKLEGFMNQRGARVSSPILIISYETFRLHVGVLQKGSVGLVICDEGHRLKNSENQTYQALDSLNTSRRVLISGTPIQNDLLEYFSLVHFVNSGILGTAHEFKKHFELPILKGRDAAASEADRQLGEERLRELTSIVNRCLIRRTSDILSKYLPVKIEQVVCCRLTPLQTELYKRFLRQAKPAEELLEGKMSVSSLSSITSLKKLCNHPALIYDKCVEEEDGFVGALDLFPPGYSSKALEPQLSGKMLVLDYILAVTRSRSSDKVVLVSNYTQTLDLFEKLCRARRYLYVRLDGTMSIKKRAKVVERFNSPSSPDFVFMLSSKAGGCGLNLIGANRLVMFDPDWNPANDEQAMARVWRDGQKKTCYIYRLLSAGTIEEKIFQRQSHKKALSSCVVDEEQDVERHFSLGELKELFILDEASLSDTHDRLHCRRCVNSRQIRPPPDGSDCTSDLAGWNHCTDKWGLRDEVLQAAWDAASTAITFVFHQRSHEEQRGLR
AID977621 = growth inhibition of wild-type GFP E. coli, dose response, H69 mutant RFP, cherry-pick. shares compounds with rRNA inh HTS. E. coli wild-type GFP strain growth, fluorescence, 24 h. activity change, negative = inhibition at 50 µM. 1,900 tested, under 10 active. AID 977621;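 active = Wild-type ribosome reporter drop at least double the humanized mutant ribosome reporter drop, growth loss under a set limit; inconclusive = no clear call, values can overlap the other calls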;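 also: wild-type GFP and H69 mutant RFP strains grown together 50/50 in each well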
AID977628 = E. coli growth inhibition, wild-type GFP versus h24 humanized RFP strain, dose response, h24 mutant RFP vs wild-type GFP, cherry-pick; shares compounds with rRNA inh HTS; E. coli WT GFP strain growth, fluorescence, 24 h; activity change, negative = inhibition at 50 µM; 1,900 tested, under 10 active; AID 977628;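 active = compound lowering the normal-ribosome reporter at least twice as much as the humanized-ribosome reporter, growth loss under a set limit; inconclusive = no clear call, values can overlap the other calls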;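 also: wild-type GFP and h24 humanized RFP strains co-cultured 1 to 1 per well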
Numbers stand for hits; . = inactive; ? = inconclusive; / = no result shown; ! = not confirmed by another sample.

SMILES	GSIS activator	E-sel inducer	RAD52 inh	MLL AF4-AF9 inh	rRNA inh HTS	RAD54 branch	AID977621	AID977628
Cc1ccc(-n2nnnc2CNC(=O)c2ccc([N+](=O)[O-])o2)cc1C	.	.	.	.	-19.6	/	?	.
O=C(C[C@H]1C=C[C@@H](NC(=O)C2CC2)[C@H](CO)O1)NCCCN1CCOCC1	.	.	.	.	.	.	/	/
CS(=O)(=O)N1[C@H](C(=O)NCCc2ccncc2)[C@@H](CO)[C@@H]2Cn3c(ccc(C4=CCCC4)c3=O)[C@@H]21	.	.	.	.	.	.	/	/
O=C(Nc1ccc(Cl)c(Cl)c1)c1ccc(Cl)c(Cl)c1	.	.	.	.	-17	.	.	.
O=C(Nc1ccc(Nc2ccccc2)cc1)c1c(Cl)cccc1Cl	.	/	.	.	-34	.	.	/
O=C(Nc1ccc2nc(-c3cccnc3)[nH]c2c1)c1ccco1	/	.	.	.	-31	.	.	/
COC(=O)C(Cc1c[nH]c2ccccc12)NC(C)=O (stereo unspecified)	/	/	/	/	/	.	/	/
CCC(=O)N1CC[C@@H]2[C@H](CO)Nc3ccc(C#Cc4ccccc4)cc3[C@@H]21	.	.	.	.	.	.	/	/
CCOC(=O)C1CCCN(S(=O)(=O)c2cccc3nsnc23)C1 (stereo unspecified)	.	/	.	.	.	.	/	/
O=S(=O)(NC1c2cccc3cccc(c23)C1Sc1ncccn1)c1ccccc1 (stereo unspecified)	.	.	.	.	-24.1	/	.	?
Nc1ccc(C(=O)OCCc2ccccc2)cc1	.	.	.	.	-30.4	.	.	.
C[C@@H]1CN([C@H](C)CO)C(=O)Cc2cc(NC(=O)C3CC3)ccc2O[C@H]1CN(C)CC1CC1	.	.	.	.	.	.	/	/
Cc1cccc(NS(=O)(=O)c2cc3c(cc2C)NC(=O)CO3)c1	.	.	.	.	-18	.	.	.
Oc1ccc(-c2csc(Nc3ncccn3)n2)cc1	.	.	.	.	-16.6	/	.	.
C[C@@H]1CN(C)C(=O)c2cccc(NS(C)(=O)=O)c2O[C@H]1CN(C)S(C)(=O)=O	.	/	/	/	.	/	/	/
O=C(NCCc1ccc(O)cc1)c1[nH]c(C(F)(F)F)nc1-c1ccccc1	.	.	.	.	-23.0	.	.	?
[O-][n+]1ccccc1/C=C/c1ccccc1	.	.	.	.	-26	/	.	?
COC(=O)c1c(C)oc(C)c1S(=O)(=O)NC(c1ccccc1)c1ccccc1	.	.	.	/	-35	.	.	/
O=C(Nc1cccc(F)c1)N1[C@@H]2CNC[C@H]1C2c1ccc(-c2ccncc2)cc1 (stereo partly specified)	.	.	.	.	-25	/	.	.
CNC(=O)c1ccsc1NC(=O)c1ccc2c(c1)CCCC2	/	.	.	.	-26	.	?	/
O=C(NCc1ccc2c(c1)OCO2)c1cc(COc2c(F)cccc2F)on1	.	.	.	.	.	.	/	/
C[C@@H]1CCCCO[C@@H](CN(C)Cc2ccccc2)[C@H](C)CN([C@@H](C)CO)C(=O)c2cc(NS(=O)(=O)c3ccc(Cl)cc3)ccc2O1	.	/	.	.	.	.	/	/
CC(=O)Nc1cccc(OCc2ccc([N+](=O)[O-])cc2)c1	.	.	.	.	-23	/	.	.
Fc1cccc(Cc2c(-c3ccco3)nc3c4ccccc4ccn23)c1	.	.	.	.	-21.3	.	.	/
CCN1CCN(CCNC(=O)c2ccc(/C=C3/Sc4ccccc4N(Cc4cccc(Cl)c4)C3=O)cc2)CC1	.	/	.	/	.	/	/	/
SMILES	GSIS activator	E-sel inducer	RAD52 inh	MLL AF4-AF9 inh	rRNA inh HTS	RAD54 branch	AID977621	AID977628
O=C(Nc1ccc(F)cc1)N1CCCCN2[C@@H](CO)[C@H](c3ccc(-c4ccncc4)cc3)[C@@H]2C1	.	.	.	.	-20	.	.	/
COc1ccc(C(=O)C[n+]2ccc3c(c2)nc(-c2cc(OC)c(OC)cc2OC)n3C)cc1	.	/	.	.	-28	.	?	.
COC(=O)C1(Cc2ccccc2)NC(c2ccc(F)cc2)C2C(=O)N(C)C(=O)C21 (stereo unspecified)	/	/	/	/	/	.	/	/
Cc1cccc(Oc2ccc(NC(=O)c3ccccc3C(=O)O)cc2)c1	.	.	.	.	-23	.	.	?
O=C(C[C@H]1CC[C@H]2[C@@H](COC[C@H](O)CN2S(=O)(=O)c2ccc(F)cc2)O1)NCC1CC1	.	/	.	.	.	.	/	/
C[C@H]1CCCCO[C@@H](CN(C)C(=O)NC2CCCCC2)[C@@H](C)CN([C@@H](C)CO)C(=O)c2cc(NC(=O)C3CCCCC3)ccc2O1	.	.	.	.	.	.	/	/
COc1cccc(C2=NCCc3cc4c(cc32)OCO4)c1OC	.	/	/	/	/	.	/	/
COc1cccc(CN2[C@H](CO)[C@H](c3ccccc3)C23CN(C(=O)C2CCOCC2)C3)c1	.	.	.	.	.	/	/	/
CCOC(=O)c1cc(C)nc(N2CCCCC2)c1C#N	.	.	.	/	-21	/	.	/
COC(=O)C1=C(C)N(Cc2cccc(C(F)(F)F)c2)C(=NCc2ccc(OC)cc2)NC1c1ccccc1 (stereo unspecified)	/	.	.	.	.	/	/	/
O=C(c1cccnc1)N1CC(=O)N2[C@H](CO)[C@H](c3ccc(/C=C/c4ccccc4)cc3)[C@@H]2C1	.	.	.	.	.	/	/	/
COc1ccc(NC2CCCN(C(=O)c3csc(C(C)C)n3)C2)cc1 (stereo unspecified)	.	.	.	.	.	.	/	/
C[C@H](CO)N1C[C@H](C)[C@@H](CN(C)C(=O)C2CC2)Oc2ncc(Br)cc2C1=O	.	.	/	/	.	/	/	/
Cc1cc(C(=O)Nc2cccc3c2O[C@H](CN(C)S(=O)(=O)c2ccc(Cl)cc2)[C@H](C)CN([C@@H](C)CO)C3=O)n(C)n1	.	.	.	.	-24	.	.	?
O=C(NCC[C@@H]1CC[C@@H](NC(=O)C2CC2)[C@H](CO)O1)c1cc(Cl)cc(Cl)c1	.	.	.	.	.	.	/	/
Cc1cc(F)ccc1-c1cc(C(=O)NCC2CCCCC2)[nH]n1	.	.	.	.	-36.0	.	/	?
COc1ccc(-c2cc(C(=O)NN)n(-c3ccccc3)n2)cc1	.	.	.	.	.	/	/	/
COC(=O)c1sc(-c2ccc(C(C)(C)C)cc2)cc1NC(=O)c1ccccc1C(=O)O	.	.	.	.	-17	/	.	/
CC1C=Cc2ccccc2N1C(=O)c1ccccc1 (stereo unspecified)	.	/	.	.	-31.6	.	.	/

Assay outcomes deposited in PubChem by Broad Institute.
